Experimental data as given in ChEMBL document CHEMBL1127813, “Pseudopeptide inhibitors of Ras farnesyl-protein transferase” (J Med Chem, 1994).
Calls of active or inactive are those of the source. The rule behind the calls is not given here.

Assays:
[1] = biological target: Protein farnesyltransferase (Bos taurus, UniProt P29702+P49355); experiment: Inhibitory activity against Ras Farnesyl Protein transferase from bovine brain
How it was run: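 FPTase purified from bovine brain (about 1 nM) incubated with [³H]FPP, recombinant Harvey-Ras and varying inhibitor concentrations. Protein was acid-precipitated and Ras-bound label counted by scintillation. IC50 is the concentration halving label incorporation relative to the no-inhibitor control, given as mean ± SEM with the number of determinations.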

[2] = biological target: T1, Geranylgeranyl transferase type I (Bos taurus, UniProt P29702+Q5EAD5); experiment: Inhibitory activity against bovine type-1 geranylgeranyl transferase.; assay type: protein-complex assay
[3] = biological target: T1, Geranylgeranyl transferase type I; experiment: In vitro inhibition of bovine type-1 geranylgeranyl transferase; assay type: protein-complex assay
NIH3T3 [4] = experiment: The cytotoxic endpoint, the highest nontoxic concentration for cultured NIH3T3 cells; assay type: functional, cell-based; details: Mus musculus
How it was run: (§1)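 NIH3T3 fibroblasts exposed to compound for 48 h; viability read by MTT staining. Endpoint is the highest concentration tolerated without toxicity. Top concentration tested was 100 μM for most compounds; one lactone was dosed up to 1 mM.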

[5] = biological target: T2, Protein farnesyltransferase (Mus musculus) (UniProt Q61239+Q8K2I1); experiment: Inhibition of v-ras posttranslational processing in NIH3T3 cells at 100 uM; assay type: cell-based
How it was run: (§2)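 NIH 3T3 cells expressing viral Ha-ras were metabolically labeled with [³⁵S]methionine while exposed to compound or solvent control. Cells were lysed after 24 h and Ras was immunoprecipitated to assess posttranslational processing. Scored as percent inhibition of processing; +++ means ≥90% inhibition. Lovastatin 15 μM was the reference.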

[6] = The binding affinity against Ras protein
[7] = biological target: T2, Protein farnesyltransferase (Mus musculus); experiment: Inhibition of v-ras posttranslational processing in NIH3T3 cells (No inhibition); assay type: cell-based; how it was run: as §2
NIH3T3 [8] = experiment: Highest nontoxic concentration in NIH3T3 cells; assay type: functional, cell-based; details: Mus musculus; how it was run: as §1
[9] = biological target: T2, Protein farnesyltransferase (Mus musculus); experiment: Inhibition of v-ras posttranslational processing in NIH3T3 cells at 5 uM (No inhibition); assay type: cell-based; how it was run: as §2
[10] = biological target: T2, Protein farnesyltransferase (Mus musculus); experiment: Inhibition of v-ras posttranslational processing in NIH3T3 cells at 10 uM; assay type: cell-based; how it was run: as §2
[11] = biological target: T2, Protein farnesyltransferase (Mus musculus); experiment: Inhibition of v-ras posttranslational processing in NIH3T3 cells at 15 uM; assay type: cell-based; how it was run: as §2
[12] = biological target: T2, Protein farnesyltransferase (Mus musculus); experiment: Inhibition of v-ras posttranslational processing in NIH3T3 cells at 1 uM; assay type: cell-based; how it was run: as §2

Structure (SMILES): CCC(C)[C@H](NC[C@@H](NC(=O)[C@@H](N)CS)C(C)CC)C(=O)N[C@@H](CCO)C(=O)O (stereo partly specified)
- IC50 [1]: 150 nM

Structure (SMILES): CC[C@H](C)[C@H](NC(=O)[C@@H](NCCCS)C(C)C)C(=O)N[C@@H](CCSC)C(=O)O
- IC50 [1]: 29 nM
- IC50 [2]: 2200 nM

Structure (SMILES): CCC(C)[C@@H](CN[C@@H](Cc1ccccc1)C(=O)N[C@@H](CCSC)C(=O)O)NCCCS (stereo partly specified)
- IC50 [1]: 400 nM
- IC50 [3]: > 10000 nM

Structure (SMILES): CC[C@H](C)[C@H](NC[C@@H](N)CS)C(=O)N[C@@H](Cc1ccccc1)C(=O)N[C@@H](CCSC)C(=O)O
- Concentration (NIH3T3 [4]): > 100 µM
- inhibition [5]: 10%
- IC50 [1]: 18 nM
- IC50 [2]: 310 nM

Structure (SMILES): CC[C@H](C)[C@H](NC[C@@H](NC[C@@H](N)CS)[C@@H](C)CC)C(=O)N[C@@H](CCO)C(=O)O
- Concentration (NIH3T3 [4]): > 100 µM
- IC50 [1]: 20 nM
- Ki [6]: 20 nM
- IC50 [2]: 45000 nM
- inhibition [7]: inactive

Structure (SMILES): CC[C@H](C)[C@H](NCCCS)C(=O)N[C@@H](Cc1ccccc1)C(=O)N[C@@H](CCSC)C(=O)O
- IC50 [1]: 50 nM
- IC50 [2]: > 10000 nM

Structure (SMILES): CCC(C)[C@H](NCC(N)CS)C(=O)N[C@@H](Cc1ccccc1)C(=O)N[C@@H](CCSC)C(=O)OCc1ccccc1 (stereo partly specified)
- Concentration (NIH3T3 [8]): 5 µM
- inhibition [9]: inactive

Structure (SMILES): CC[C@H](C)[C@H](NC[C@@H](N)CS)C(=O)N[C@H](C(=O)N[C@@H](CCO)C(=O)O)[C@@H](C)CC
- Concentration (NIH3T3 [4]): > 100 µM
- IC50 [1]: 42 nM
- IC50 [2]: 8000 nM
- inhibition [7]: inactive

Structure (SMILES): CC[C@H](C)[C@H](NC(=O)[C@@H](NC[C@@H](N)CS)C(C)C)C(=O)N[C@@H](CC(C)C)C(=O)O
- IC50 [1]: 550 nM

Structure (SMILES): CCOC(=O)[C@H](CCSC)NC(=O)[C@H](Cc1ccccc1)NC(=O)[C@@H](NCC(N)CS)C(C)CC (stereo partly specified)
- Concentration (NIH3T3 [4]): 10 µM
- inhibition [10]: 10%

Structure (SMILES): CC[C@H](C)[C@H](NC(=O)[C@@H](NC(=O)[C@@H](N)CS)C(C)C)C(=O)N[C@@H](CCSC)C(=O)O
- IC50 [1]: 165 nM
- IC50 [2]: 49000 nM

Structure (SMILES): CCC(C)[C@@H](CN[C@@H](Cc1ccccc1)C(=O)N[C@@H](CCSC)C(=O)O)NCC(N)CS (stereo partly specified)
- Concentration (NIH3T3 [4]): > 100 µM
- inhibition [5]: 30%
- IC50 [1]: 4.8 nM
- IC50 [3]: 5750 nM

Structure (SMILES): CC[C@H](C)C(=O)O[C@H]1C[C@@H](C)C=C2C=C[C@H](C)[C@H](CC[C@@H]3C[C@@H](O)CC(=O)O3)[C@H]21
- inhibition [11]: > 90%

Structure (SMILES): CC[C@H](C)[C@H](NC(=O)[C@@H](N)CS)C(=O)N[C@@H](Cc1ccccc1)C(=O)N[C@@H](CCSC)C(=O)O
- IC50 [1]: 27 nM
- IC50 [2]: 300000 nM

Structure (SMILES): CCCCCCCCCCOC(=O)[C@H](CCSC)NC(=O)[C@H](Cc1ccccc1)NC(=O)[C@@H](NCC(N)CS)C(C)CC (stereo partly specified)
- Concentration (NIH3T3 [8]): 2 µM

Structure (SMILES): CC[C@H](C)[C@H](NC(=O)[C@@H](NC(=O)[C@@H](N)CS)[C@@H](C)CC)C(=O)N[C@@H](CCO)C(=O)O
- IC50 [1]: 330 nM

Structure (SMILES): CCC(C)[C@H](NCC(N)CS)C(=O)N[C@H](CN[C@@H](CCSC)C(=O)O)Cc1ccccc1 (stereo partly specified)
- IC50 [1]: 140 nM
- IC50 [3]: 1100 nM

Structure (SMILES): CC[C@H](C)[C@H](NC[C@@H](N)CS)C(=O)N[C@H](C(=O)N[C@H]1CCOC1=O)[C@@H](C)CC
- Concentration (NIH3T3 [4]): > 100 µM
- inhibition [5]: 30%

Structure (SMILES): CCC(C)[C@@H](CN[C@@H](Cc1ccccc1)C(=O)N[C@@H](CCSC)C(=O)OC)NCC(N)CS (stereo partly specified)
- Concentration (NIH3T3 [4]): 1 µM
- inhibition [12]: 10%

Structure (SMILES): CC[C@H](C)[C@H](NC(=O)[C@@H](NC[C@@H](N)CS)C(C)C)C(=O)N[C@@H](CCSC)C(=O)O
- IC50 [1]: 7 nM
- IC50 [2]: 28 nM

Structure (SMILES): CC[C@@H](C)[C@H](NC[C@@H](NC[C@@H](N)CS)[C@H](C)CC)C(=O)N[C@H]1CCOC1=O
- Concentration (NIH3T3 [4]): > 1000 µM
- inhibition [5]: > 90%
